Measured values: ChEMBL document CHEMBL1148028, “Design and synthesis of urea and thiourea derivatives and their inhibitory activities on lipopolysaccharide-induced NO production” (Bioorg Med Chem Lett, 2007)
Active and inactive are the calls of the source. The rule behind the calls is not given here.

Columns and labels:
[1] = test system: RAW; assay: Inhibition of LPS-induced NO production in RAW 264.7 cells at 5 uM after 20 hrs; format: functional, cell-based; details: Mus musculus
Outline: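 Cells plated in 10% FBS–DMEM for 24 h, then given 1% FBS medium with LPS (1 µg/mL) plus compound for 20 h. Accumulated nitrite assayed by Griess reaction (10 min, room temp), absorbance 570 nm, quantified by sodium nitrite calibration. Percent inhibition relative to LPS-only control, n = 3.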

[2] = test system: RAW; assay: Inhibition of LPS-induced NO production in RAW 264.7 cells at 0.1 uM after 20 hrs; format: functional; details: Mus musculus
[3] = test system: RAW; assay: Inhibition of iNOS protein expression in LPS-stimulated mouse RAW 264.7 cells at 10 uM after 20 hrs by Western blot analysis; format: functional, cell-based
Outline: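 Cells (1.5 × 10⁶ per 60-mm dish) given LPS (1 µg/mL) with or without compound for 20 h, then lysed. 20 µg lysate protein run on 8% SDS-PAGE, blotted to PVDF, probed for mouse iNOS and actin, ECL detection. iNOS band density normalized to actin; means ± SD of three densitometric analyses.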

[4] = test system: RAW; assay: Inhibition of iNOS mRna expression in LPS-stimulated mouse RAW 264.7 cells at 10 uM after 6 hrs by RT-PCR analysis; format: functional, cell-based
Outline: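 Cells (1.8 × 10⁶ per 60-mm dish) stimulated with LPS (1 µg/mL) with or without compound for 6 h, washed twice with PBS. Total RNA extracted with Trizol; iNOS and β-actin mRNA assessed by RT-PCR.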

Row | SMILES | inhibition at 5 µM [1] [%] | other results
1 | CCN(C(N)=O)c1ccc(OCCn2c3ccccc3c3ccccc32)cc1 | 25 | –
2 | CCOC(=O)CNC(=S)Nc1ccc(OCCn2c3ccccc3c3ccccc32)cc1 | 41 | –
3 | NC(=S)N(CC1CC1)c1ccc(OCCn2c3ccccc3c3ccccc32)cc1 | 34 | –
4 | CCOC(=O)CNC(=O)Nc1ccc(OCCn2c3ccccc3c3ccccc32)cc1 | 38 | –
5 | O=C(O)CNC(=O)Nc1ccc(OCCn2c3ccccc3c3ccccc32)cc1 | 43 | –
6 | O=C(O)CNC(=S)Nc1ccc(OCCn2c3ccccc3c3ccccc32)cc1 | 87 | IC50 [1]: 153 nM
7 | O=C(Nc1ccccc1)Nc1ccc(OCCn2c3ccccc3c3ccccc32)cc1 | 28 | –
8 | N=C(N)NN [PIMAGEDINE] | – | inhibition at 0.1 µM [2]: 85%
9 | CCCNC(=O)Nc1ccc(OCCn2c3ccccc3c3ccccc32)cc1 | 14 | –
10 | NC(=O)Nc1ccc(OCCn2c3ccccc3c3ccccc32)cc1 | 24 | –
11 | CNC(=S)Nc1ccc(OCCn2c3ccccc3c3ccccc32)cc1 | 80 | IC50 [1]: 730 nM; Activity [3]: Active; Activity [4]: Active
12 | CN(C(N)=O)c1ccc(OCCn2c3ccccc3c3ccccc32)cc1 | 8 | –
13 | CCNC(=S)Nc1ccc(OCCn2c3ccccc3c3ccccc32)cc1 | 90 | IC50 [1]: 901 nM
14 | CC(C)NC(=O)Nc1ccc(OCCn2c3ccccc3c3ccccc32)cc1 | 15 | –
15 | CCN(C(N)=S)c1ccc(OCCn2c3ccccc3c3ccccc32)cc1 | 33 | –
16 | CCNC(=O)Nc1ccc(OCCn2c3ccccc3c3ccccc32)cc1 | 30 | –
17 | NC(=O)N(CC1CC1)c1ccc(OCCn2c3ccccc3c3ccccc32)cc1 | 61 | IC50 [1]: 3120 nM
18 | NC(=S)Nc1ccc(OCCn2c3ccccc3c3ccccc32)cc1 | 55 | IC50 [1]: 5310 nM
